# Screens as filed in PubChem BioAssay.
# A selection: hits, their analogues and other compounds. The true share with any hit is near 2.6%.
# Platelet DG rel = inhibitors of platelet dense granule secretion, primary screen, cell-based, MLPCN, human platelets; AID 1663, 2009; inhibition, %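 (compounds screened at 7.5 µM in platelet-rich plasma)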; human platelet-rich plasma, SFLLRN dense granule ATP release, luminescence; hit rate 0.22% among 300,000;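 active means mean replicate score, as percent of positive control, at or above 50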
# SENP8 block-1 = human SENP8 protease inhibitors, primary screen, biochemical, fluorescence, Nedd8 protein substrate, uHTS; Sentrin-specific protease 8 (Homo sapiens), Q96LD8; recombinant SENP8; inhibition, % at 20 µM; hit rate 0.64% among 360,000; in the data active means inhibition mostly above about 40%, no sharp cut-off; inactive means mostly below about 27%
# Target sequence (Q96LD8 whole entry, looked up): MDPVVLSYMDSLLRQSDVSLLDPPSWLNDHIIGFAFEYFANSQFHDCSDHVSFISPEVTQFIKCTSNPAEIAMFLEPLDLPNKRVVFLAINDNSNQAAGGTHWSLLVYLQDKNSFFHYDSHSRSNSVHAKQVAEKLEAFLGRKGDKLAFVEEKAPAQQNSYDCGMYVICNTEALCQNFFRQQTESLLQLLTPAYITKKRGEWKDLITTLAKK
# SENP8 block-2 = SENP8 protease inhibitors, primary screen, biochemical, luminescence. hit rate 1.2% among 330,000. inhibition, % at 10 µM. AID 2540, 2010. purified SENP8, Z-RLRGG-aminoluciferin cleavage; in the data active means inhibition above about 50%
# SENP7 block = SENP7 protease inhibitors, primary screen, biochemical, luminescence, uHTS; recombinant SENP7, Z-RLRGG-aminoluciferin luminescence, 40 min; hit rate 1.5% among 330,000; inhibition, % at 5 µM;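 active means inhibition above about 50% at the single test dose, limit read from the data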;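 further: plate controls were DMSO with enzyme for no effect and no enzyme buffer wells for full effect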
# SENP1 inh = human SENP1 catalytic domain inhibitors, primary screen, biochemical, FRET, uHTS; hit rate 0.21% among 360,000; inhibition, % at 10 µM; recombinant SENP1 catalytic domain, CyPet-SUMO1-YPet FRET cleavage; AID 624204, 2012;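 active means inhibition at least 30% at 10 µM, raw YFP signal under a set limit, fluorescence ratio 0.5 to 1.5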;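 further: 0% = enzyme with DMSO and 100% = no enzyme wells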
# Target sequence (Q9P0U3 419-644 limits assumed): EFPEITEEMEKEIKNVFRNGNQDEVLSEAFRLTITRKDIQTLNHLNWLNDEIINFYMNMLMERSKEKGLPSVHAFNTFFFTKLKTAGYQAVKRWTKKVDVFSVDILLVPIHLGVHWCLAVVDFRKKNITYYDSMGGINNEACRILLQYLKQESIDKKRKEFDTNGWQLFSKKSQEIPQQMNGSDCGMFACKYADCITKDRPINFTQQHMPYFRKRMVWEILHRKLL
#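 material = recombinant human SENP1 catalytic domain, His6-tagged | quantity = 20 pM enzyme | reagent = 25 nM SUMO1 FRET substrate | compound dosing = 10 µM single point, 0.5% DMSO | timing = 50 min enzyme reaction, room temperature, light-protected | detection = FRET, CFP and YFP emission | control set = no-enzyme low, enzyme-DMSO high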
# SENP6 block = SENP6 protease inhibitors, primary screen, biochemical, luminescence, uHTS. Sentrin-specific protease 6 (Homo sapiens), Q9GZR1. inhibition, % at 10 µM. hit rate 1.8% among 330,000. Recombinant SENP6 catalytic domain, aminoluciferin luminescence;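 active means inhibition above about 50% at the single tested dose, limit read from the data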;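 further: plate controls were DMSO wells with enzyme for no effect and DMSO wells lacking enzyme for full effect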
# SENP8 conf = SENP8 protease inhibitors, retest, confirmation, biochemical, luminescence, single concentration; shares compounds with SENP7 block; Recombinant SENP8, Z-RLRGG-aminoluciferin luminescence, 60 min; inhibition, % at 12.5 µM; hit rate 40% among 6,200;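 active means mean inhibition across replicates above about 50%, limit read from the data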
# SENP6 conf = SENP6 protease inhibitors, confirmation, biochemical, luminescence, single concentration; shares compounds with SENP7 block; recombinant SENP6, Z-RLRGG-aminoluciferin luminescence; inhibition, % at 12.5 µM; hit rate 58% among 6,200; AID 488915, 2010
# SENP7 confirm = SENP7 protease inhibitors, retest, confirmation, biochemical, luminescence, single concentration; shares compounds with SENP7 block; recombinant SENP7, Z-RLRGG-aminoluciferin luminescence, 40 min; inhibition, % at 12.5 µM; hit rate 69% among 6,200
# Casp3 select = caspase-3 protease inhibitors, confirmation, selectivity assay for SENP inhibitor project, biochemical, single concentration. hit rate 60% among 6,200. purified caspase-3, Z-DEVD-aminoluciferin luminescence, 60 min. shares compounds with SENP7 block. inhibition, % at 12.5 µM;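 active means mean inhibition above about 50%, limit read from the data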;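 further: plate controls were enzyme with DMSO for no effect and wells without caspase-3 for full effect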
# SENP luc ctr = counter-screen for SENP inhibitors: luminescence interference; shares compounds with SENP7 block; Pre-incubated SENP8/Z-RLRGG-aminoluciferin, luciferase luminescence interference; inhibition, % at 12.5 µM; hit rate 39% among 6,200;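 active means mean inhibition above about 50% when retested at one dose, limit read from the data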;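 further: plate controls were DMSO wells with completed reaction for no effect and substrate without enzyme for full effect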
# Starred values were filed as active, the others as inactive; i = inactive; · = no result shown.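 How the source made its calls, unless noted: active means mean inhibition above about 50% in the one-dose retest (limit read from the data); inactive means the rest.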
SMILES,Platelet DG rel,SENP8 block-1,SENP8 block-2,SENP7 block,SENP1 inh,SENP6 block,SENP8 conf,SENP6 conf,SENP7 confirm,Casp3 select,SENP luc ctr
CCCCn1c(NC(=O)c2ccco2)c(C(=O)OCC)c2nc3ccccc3nc21,1,-271,62*,-12,-21,84*,75*,89*,71*,5,-9
CN1CCN(c2ccc([N+](=O)[O-])cc2Cl)CC1,2,18,2,8,2,15,·,·,·,·,·
O=P(OCC(F)(F)C(F)F)(N1CCOCC1)N1CCOCC1,8,19,4,-2,-2,-8,·,·,·,·,·
COc1cc2c(cc1OC)-c1c3c(cc4c1[C@@H](C2)N(C)CC4)OCO3,-1,i,32,46,-1,78*,10,38,8,4,-3
Nc1c(C(=O)NCc2ccco2)c2nc3ccccc3nc2n1Cc1ccc(F)cc1,-5,-484,75*,54*,-17,89*,1,-4,-5,-3,-13
Cc1noc(C)c1COc1ccc(C(=O)NCC2(N(C)C)CCCCC2)cc1,·,20,·,·,2,·,·,·,·,·,·
Nc1c(C(=O)NCc2ccco2)c2nc3ccccc3nc2n1Cc1ccccc1,-3,-395,11,14,-25,16,·,·,·,·,·
CCC(C)N1C(=O)NC(=O)C2(Cc3c(ccc4ccccc34)N(C)C2)C1=O (stereo not drawn),1,-28,11,16,-29,76*,-20,-7,-6,-6,-6
CCC(=O)c1ccc(OC)c(OC)c1,-2,-7,-5,12,2,-19,·,·,·,·,·
CCN(CC)C(=O)c1ccc(NC(=O)c2cccc(F)c2)cc1,8,12,35,65*,2,62*,57*,54*,83*,82*,53*
CCCCC1(CCCC)C(=O)NC(=Nc2cccc(C)c2)NC1=O,9,21,-10,1,1,-3,·,·,·,·,·
CCCCCn1c(N)c(C(=O)NCc2cccs2)c2nc3ccccc3nc21,-3,·,84*,40,·,80*,12,14,8,-2,-4
COCCCn1c(N)c(C(=O)NCCC(C)C)c2nc3ccccc3nc21,0,-288,77*,63*,-24,81*,-6,13,-1,4,-6
COc1ccc(-c2cc(=Nc3ccccc3)c3cc(C)ccc3o2)cc1,2,-340,22,68*,4,69*,12,7,0,7,13
